Data reported in ChEMBL document CHEMBL1128389, “Thiadiazole derivatives: highly potent and specific HIV-1 reverse transcriptase inhibitors” (J Med Chem, 1995).

Columns and labels:
MT4 [1] = test: Cytotoxic concentration based on the reduction of viability of mock-infected cells; format: functional; conditions: Homo sapiens
In short: (§1)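 Mock-infected MT-4 cells; viable cell number determined by MTT method; CC50 = concentration giving 50% reduction of viability.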

[2] = Selectivity index is the ratio of CC50 and EC50 in MT-4 cells.; format: functional, MT4
In short: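 MT-4 cells; selectivity index = CC50 (MTT viability of mock-infected cells) divided by EC50 (inhibition of HIV-1-induced cytopathic effect).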

MT4 [3] = test: Compound was evaluated for the inhibition of HIV-1 induced CPE (HTLV-III B strain ) replication in MT-4 cells; format: functional, cell-based; conditions: Homo sapiens
In short: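 HIV-1 strain HTLV-IIIB in MT-4 cells; EC50 = concentration giving 50% inhibition of virus-induced cytopathic effect; viable cells counted by MTT method.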

[4] = (§2) Selectivity index is the ratio of CC50 and EC50 in peripheral blood lymphocytes (PBL).; format: functional
In short: (§3)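 HIV-1 strain HTLV-IIIB in peripheral blood lymphocytes. EC50 is 50% reduction of p24 antigen in culture supernatant. CC50 is 50% loss of viability in mock-infected cells, with viable cells counted by MTT. Index = CC50/EC50.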

Homo sapiens [5] = organism: Homo sapiens; test: Compound was evaluated for the inhibition of HIV-1 (HTLV-III B strain ) replication in peripheral blood lymphocytes (PBL), measured as p24 antigen reduction.
Homo sapiens [6] = organism: Homo sapiens; test: Cytotoxic concentration based on the reduction of viability of mock-infected peripheral blood lymphocytes (PBL); format: functional
In short: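 Mock-infected peripheral blood lymphocytes; viable cell number determined by MTT method; CC50 is the concentration giving 50% reduction of viability.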

Homo sapiens [7] = organism: Homo sapiens; test: as §2; format: functional; in short: as §3
MT4 [8] = test: Cytotoxic concentration based on the reduction of viability of mock-infected MT-4 cells; format: functional; conditions: Homo sapiens; in short: as §1
MT4 [9] = test: Cytotoxic concentration based on the reduction of viability of mock-infected MT-4 cells.; format: functional; conditions: Homo sapiens; in short: as §1
[10] = Selectivity index is the ratio of CC50 and EC50 MT-4 cells.; format: functional, MT4
In short: (§4)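 HIV-1 strain HTLV-IIIB in MT-4 cells. EC50 is 50% inhibition of virus-induced cytopathic effect. CC50 is 50% loss of viability in mock-infected cells. Viable cells were counted by the MTT method. Index = CC50/EC50.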

MT4 [11] = test: Selectivity index is the ratio of CC50 and EC50 in MT-4 cells; format: functional, Homo sapiens; in short: as §4
MT4 [12] = test: Compound was evaluated for the inhibition of HIV-2 induced CPE (LAV-2EHO strain ) replication in MT-4 cells; format: functional, cell-based; conditions: Homo sapiens
Homo sapiens [13] = organism: Homo sapiens; test: Cytotoxic concentration based on the reduction of viability of mock-infected peripheral blood lymphocytes (PBL).; format: functional
In short: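 Mock-infected peripheral blood lymphocytes; CC50 = concentration giving 50% reduction in viability, viable cells measured by MTT method.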

MT4 [14] = test: Compound was evaluated for the inhibition of HIV-1 induced CPE (HTLV-III B strain ) replication in MT-4 cells.; format: functional, cell-based; conditions: Homo sapiens
In short: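 HTLV-IIIB strain of HIV-1 in MT-4 cells; activity read as inhibition of virus-induced cytopathic effect, viable cells counted by MTT method; EC50 is the 50% effective concentration.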

SMILES | CC50 (MT4 [1]) [µM] | Selectivity index [2] | EC50 (MT4 [3]) [nM] | other results
Cc1nsnc1OC(=O)N(C)C | 535 | <1 | > 535000 | –
CN(C)C(=O)Oc1cnsn1 | 560 | <1 | > 560000 | –
CC(=O)c1ccc(C)cc1NC(C(N)=O)c1c(Cl)cccc1Cl (centres undefined) [LOVIRIDE] | 137 | 22833 | 6 | Selectivity index [4]: 436; EC50 (Homo sapiens [5]): 110 nM; CC50 (Homo sapiens [6]): 48 µM
CCCCCCN(C)C(=O)Oc1nsnc1-c1c(Cl)cccc1Cl | 16 | 160 | 100 | –
CN(C)C(=O)Oc1nsnc1-c1c(Cl)cccc1Cl | 145 | 604 | 240 | –
CCN(C)C(=O)Oc1nsnc1-c1c(Cl)cccc1Cl | 136 | 3487 | 39 | –
Cc1cn([C@H]2C[C@H](N=[N+]=[N-])[C@@H](CO)O2)c(=O)[nH]c1=O [ZIDOVUDINE] | 3.2 | – | 4 | Selectivity index [4]: 27667; EC50 (Homo sapiens [5]): 3 nM; CC50 (Homo sapiens [6]): 83 µM
Cc1ccnc2c1NC(=O)c1cccnc1N2C1CC1 [NEVIRAPINE] | 290 | 3973 | 73 | –
CN(C)C(=O)Oc1nsnc1-c1ccccc1 | 183 | 8 | 23000 | –
CCCN(C)C(=O)Oc1nsnc1-c1c(Cl)cccc1Cl | – | – | 13 | Selectivity index (Homo sapiens [7]): 37500; CC50 (MT4 [8]): 131 µM; CC50 (MT4 [9]): 131 µM; Selectivity index [10]: 10077; Selectivity index (MT4 [11]): <1; EC50 (MT4 [12]): > 131 µM; CC50 (Homo sapiens [13]): 150 µM
Oc1nsnc1-c1c(Cl)cccc1Cl | 221 | <1 | – | EC50 (MT4 [14]): 212 µM
CCCCN(C)C(=O)Oc1nsnc1-c1c(Cl)cccc1Cl | 29 | 744 | 39 | –
CN(C)C(=O)Oc1nsnc1-c1ccccc1Cl | 161 | 503 | 320 | –
